# Reference: ChEMBL document CHEMBL1137111, “Application of multi-component reactions to antimalarial drug discovery. Part 1: Parallel synthesis and antiplasmodial activity of new 4-aminoquinoline Ugi adducts” (Bioorg Med Chem Lett, 2004)
# Assays:
# Type in all cases: functional, organism-based
# Plasmodium falciparum [1] = assay: Antimalarial activity against chloroquine-resistant Plasmodium falciparum W2
# How it was run: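 W2 parasites in RPMI-1640 with 10% human serum, synchronized with 5% D-sorbitol. From ring stage, exposed 48 h to a concentration series added from DMSO stocks (≤0.1% DMSO; controls 0.1% DMSO). Fixed 48 h in 1% formaldehyde/PBS pH 7.4 at room temperature, stained with 1 nM YOYO-1, and parasitemia read by flow cytometry. IC50 from % control parasitemia by nonlinear regression, duplicate experiments.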
# Plasmodium falciparum [2] = assay: Antimalarial activity against chloroquine-resistant Plasmodium falciparum K1
# Plasmodium falciparum [3] = assay: Antimalarial activity against chloroquine-sensitive Plasmodium falciparum D10
SMILES,IC50 (Plasmodium falciparum [1]),IC50 (Plasmodium falciparum [2]),IC50 (Plasmodium falciparum [3])
CC(C)(C)NC(=O)CN(CCCNc1ccnc2cc(Cl)ccc12)C(=O)c1cnccn1,1650 nM,2290 nM,1370 nM
CC(C)(C)NC(=O)CN(CCNc1ccnc2cc(Cl)ccc12)C(=O)c1cnccn1,1190 nM,1130 nM,710 nM
O=C(CN(CCCNc1ccnc2cc(Cl)ccc12)C(=O)c1ccncc1)NC1CCCCC1,1560 nM,70 nM,230 nM
O=C(CN(CCCNc1ccnc2cc(Cl)ccc12)C(=O)c1cnccn1)NC1CCCCC1,870 nM,520 nM,240 nM
O=C(CN(CCNc1ccnc2cc(Cl)ccc12)C(=O)c1ccncc1)NC1CCCCC1,610 nM,530 nM,540 nM
CC(C)(C)NC(=O)CN(CCNc1ccnc2cc(Cl)ccc12)C(=O)c1ccncc1,990 nM,1100 nM,1060 nM
O=C(CN(CCCNc1ccnc2cc(Cl)ccc12)C(=O)c1ccc(O)cc1O)NC1CCCCC1,5930 nM,3820 nM,1670 nM
O=C(CN(CCNc1ccnc2cc(Cl)ccc12)C(=O)c1cnccn1)NC1CCCCC1,> 10000 nM,1350 nM,790 nM
CC(C)(C)NC(=O)CN(CCCNc1ccnc2cc(Cl)ccc12)C(=O)c1ccncc1,3800 nM,18200 nM,> 20000 nM
